Test results published in ChEMBL document CHEMBL3627626, “6-Substituted Pyrrolo[2,3-d]pyrimidine Thienoyl Regioisomers as Targeted Antifolates for Folate Receptor α and the Proton-Coupled Folate Transporter in Human Tumors” (J Med Chem, 2015).
Active and inactive are the calls of the source. The calls are words filed in the database; no cut-off is given here.

Experiments:
SK-OV-3 [1] = assay: Antitumor activity against human SKOV3 cells expressing RFC/PCFT/FRalpha xenografted in folate-deficient diet fed NCR SCID mouse assessed as delay in tumor growth at 16 mg/kg, iv administered every 4 days on day 3, 7, 11 measured twice per week; format: functional, organism-based
Method in brief: (§1)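 Ten-week-old female NCR SCID mice, fed a folate-deficient or standard folate-replete diet, were implanted subcutaneously and bilaterally with SKOV3 tumour fragments. Randomised at 5 mice/group. Dosed intravenously, 0.2 mL per injection, in 5% ethanol/1% Tween-80/0.5% NaHCO3 in water at pH 6.5, on days 3, 7 and 11. Tumours measured twice weekly and mice weighed daily. T/C taken on day 21; growth delay and log cell kill also reported.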

[2] = target: Folate receptor alpha (Homo sapiens) (UniProt P15328); assay: Displacement of [3H]-folic acid from human FRalpha expressed in Chinese hamster RT16 cells after 15 mins relative to folic acid; format: cell-based
Method in brief: (§2)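 Competitive binding to surface folate receptor on RT16 (FRα) or D4 (FRβ) CHO cells. Cells were acid-washed (pH 3.5) to strip bound folate, then incubated in HEPES-buffered saline pH 7.4 with 50 nM [3H]folic acid plus unlabeled ligand (0–1000 nM) for 15 min at 0 °C. Bound label was normalised to protein. Affinity is the inverse molar ratio for 50% displacement, with folic acid set to 1. Mean of 4–10 experiments ±SE.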

SK-OV-3 [3] = assay: Antitumor activity against human SKOV3 cells expressing RFC/PCFT/FRalpha xenografted in folate-deficient diet fed NCR SCID mouse assessed as tumor growth inhibition at 16 mg/kg, iv administered every 4 days on day 3, 7, 11 measured on day 21 relative to control; format: functional; method in brief: as §1
KB = assay: Antiproliferative activity against human KB cells expressing FRalpha/PCFT/RFC assessed as cell growth inhibition after 96 hrs by CellTiter-Blue assay; format: functional, cell-based
Mus musculus = assay: Toxicity in folate-deficient diet fed NCR SCID mouse xenografted with human SKOV3 cells expressing RFC/PCFT/FRalpha assessed as body weight loss at 16 mg/kg, iv administered every 4 days on day 3, 7, 11 relative to control; format: organism-based, SK-OV-3; conditions: in vivo, 96 h; method in brief: as §1
IGROV-1 = assay: Antiproliferative activity against human IGROV1 cells after 96 hrs by CellTiter-Blue assay in presence of 200 nM folic acid; format: functional, cell-based; conditions: IGROV-1, 96 h
SK-OV-3 [4] = assay: Antitumor activity against human SKOV3 cells expressing RFC/PCFT/FRalpha xenografted in folate-deficient diet fed NCR SCID mouse assessed as log10 of gross cell killing at 16 mg/kg, iv administered every 4 days on day 3, 7, 11 measured twice per week; format: functional; method in brief: as §1
[5] = target: T1, Proton-coupled folate transporter (Homo sapiens) (UniProt Q96NT5); assay: Binding affinity to human PCFT expressed in Chinese hamster R2/PCFT4 cells assessed as intracellular drug level at 0.5 uM at 37 degC at pH 5.5 measured over 5 mins; format: cell-based
T1 sequence (whole entry): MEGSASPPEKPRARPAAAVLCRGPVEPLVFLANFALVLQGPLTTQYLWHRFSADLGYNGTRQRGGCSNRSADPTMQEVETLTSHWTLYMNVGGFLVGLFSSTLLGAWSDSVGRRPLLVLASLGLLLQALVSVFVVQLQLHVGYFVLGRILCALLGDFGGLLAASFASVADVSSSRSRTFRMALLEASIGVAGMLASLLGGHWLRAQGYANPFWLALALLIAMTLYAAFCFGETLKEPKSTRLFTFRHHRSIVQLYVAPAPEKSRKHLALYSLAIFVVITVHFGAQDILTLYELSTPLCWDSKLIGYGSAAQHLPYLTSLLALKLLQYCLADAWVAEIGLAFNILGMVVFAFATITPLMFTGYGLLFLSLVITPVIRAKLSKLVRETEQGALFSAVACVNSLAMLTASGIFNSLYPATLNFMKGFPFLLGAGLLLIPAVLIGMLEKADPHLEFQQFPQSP

[6] = target: Folate receptor beta (Homo sapiens) (UniProt P14207); assay: Displacement of [3H]-folic acid from human FRbeta expressed in Chinese hamster D4 cells after 15 mins relative to folic acid; format: cell-based; method in brief: as §2
Chain of Folate receptor beta (Homo sapiens) (P14207 17-230 limits assumed): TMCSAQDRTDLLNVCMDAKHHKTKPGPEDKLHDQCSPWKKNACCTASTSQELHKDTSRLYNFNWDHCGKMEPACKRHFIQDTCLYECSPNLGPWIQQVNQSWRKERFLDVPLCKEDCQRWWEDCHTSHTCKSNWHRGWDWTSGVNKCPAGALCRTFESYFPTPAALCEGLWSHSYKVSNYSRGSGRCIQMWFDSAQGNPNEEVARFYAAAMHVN

Chain of Folate receptor alpha (Homo sapiens) (P15328 25-234 limits assumed): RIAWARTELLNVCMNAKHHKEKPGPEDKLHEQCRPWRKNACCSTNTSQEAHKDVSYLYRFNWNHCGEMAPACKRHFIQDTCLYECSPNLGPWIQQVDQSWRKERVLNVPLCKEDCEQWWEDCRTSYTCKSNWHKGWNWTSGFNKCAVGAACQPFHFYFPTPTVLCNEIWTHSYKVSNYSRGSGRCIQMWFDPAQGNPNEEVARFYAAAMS

Nc1nc2[nH]c(CCCc3cc(C(=O)N[C@@H](CCC(=O)O)C(=O)O)cs3)cc2c(=O)[nH]1 was tested. Which Activity (SK-OV-3 [1]) did it give?
Its Activity is “Active”.

And the Activity [2]?
Its Activity is 60%.

What about the T/C (SK-OV-3 [3]) of the same compound?
The T/C was 15%.

And the IC50 (KB)?
The IC50 was 0.09 nM.

And the Activity (Mus musculus)?
The Activity was 12.1%.

And the IC50 (IGROV-1)?
The IC50 was 276 nM.

What about the LCK (SK-OV-3 [4]) of the same compound?
Its LCK is 1.9.

What about the Activity [5] of the same compound?
Its Activity is “Active”.

And the Activity [6]?
Its Activity is 35%.
